Source: publication PMC5623067 (Bioorganic & medicinal chemistry letters, 2017)
pIC50: −log10 of the molar value. “And” between values parts separate entries of the source, which are not always exact repeats. Identical values can stand only once.

What was measured:
[1] = biological target: T1, human topoisomerase IIα (Homo sapiens, UniProt P11388); assay: Inhibition of topoisomerase IIα-mediated DNA cleavage in the presence of Ca2+; type: biochemical; conditions: Ca2+ in place of Mg2+; 150 nM enzyme; xanthone up to 10 µM
T1 sequence (P11388 whole entry): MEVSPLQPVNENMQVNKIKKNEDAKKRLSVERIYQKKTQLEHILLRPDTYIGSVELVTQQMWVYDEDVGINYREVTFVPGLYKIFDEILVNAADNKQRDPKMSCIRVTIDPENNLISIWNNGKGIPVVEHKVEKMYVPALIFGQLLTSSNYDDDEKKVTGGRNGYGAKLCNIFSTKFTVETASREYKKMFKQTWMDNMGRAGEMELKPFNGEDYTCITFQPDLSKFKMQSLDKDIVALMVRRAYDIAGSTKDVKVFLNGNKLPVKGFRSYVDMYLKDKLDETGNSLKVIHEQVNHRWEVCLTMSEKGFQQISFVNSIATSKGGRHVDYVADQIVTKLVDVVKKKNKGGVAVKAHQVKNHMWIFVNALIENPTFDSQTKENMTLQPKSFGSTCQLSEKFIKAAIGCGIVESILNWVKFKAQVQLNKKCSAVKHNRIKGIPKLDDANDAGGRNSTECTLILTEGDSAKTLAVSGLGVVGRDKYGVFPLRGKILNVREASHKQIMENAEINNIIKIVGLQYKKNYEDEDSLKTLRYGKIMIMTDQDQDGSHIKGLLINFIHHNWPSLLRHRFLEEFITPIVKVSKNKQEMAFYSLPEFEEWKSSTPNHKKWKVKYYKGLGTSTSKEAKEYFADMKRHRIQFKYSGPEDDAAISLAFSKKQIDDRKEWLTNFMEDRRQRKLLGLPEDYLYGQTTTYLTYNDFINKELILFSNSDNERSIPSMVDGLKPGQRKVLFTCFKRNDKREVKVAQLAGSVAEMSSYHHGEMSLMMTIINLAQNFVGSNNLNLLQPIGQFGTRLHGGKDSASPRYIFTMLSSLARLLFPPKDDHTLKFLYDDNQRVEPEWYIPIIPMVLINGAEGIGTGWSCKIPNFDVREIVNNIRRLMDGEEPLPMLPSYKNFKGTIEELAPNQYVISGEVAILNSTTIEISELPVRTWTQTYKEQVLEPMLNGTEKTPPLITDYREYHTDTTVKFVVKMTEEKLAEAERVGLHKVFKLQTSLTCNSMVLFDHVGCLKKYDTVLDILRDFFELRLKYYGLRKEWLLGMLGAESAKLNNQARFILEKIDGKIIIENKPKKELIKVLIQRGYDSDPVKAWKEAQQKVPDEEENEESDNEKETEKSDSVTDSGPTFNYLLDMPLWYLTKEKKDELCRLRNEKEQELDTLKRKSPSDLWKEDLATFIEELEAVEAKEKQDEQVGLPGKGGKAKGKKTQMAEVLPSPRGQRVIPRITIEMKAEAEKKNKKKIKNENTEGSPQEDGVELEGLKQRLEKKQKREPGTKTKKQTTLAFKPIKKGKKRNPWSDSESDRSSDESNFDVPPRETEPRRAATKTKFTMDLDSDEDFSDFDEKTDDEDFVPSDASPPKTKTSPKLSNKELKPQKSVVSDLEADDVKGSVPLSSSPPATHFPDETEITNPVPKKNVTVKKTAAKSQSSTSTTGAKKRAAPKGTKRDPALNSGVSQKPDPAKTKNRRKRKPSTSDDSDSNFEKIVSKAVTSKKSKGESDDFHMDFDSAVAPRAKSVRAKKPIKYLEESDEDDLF
How it was run: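 Negatively supercoiled DNA incubated with 150 nM human topoisomerase IIα and test compound. CaCl2 was added to raise baseline enzyme-mediated DNA cleavage. Cleaved DNA was resolved on gels, with controls of DNA without enzyme and enzyme without compound. Cleavage without compound was set to 100%. Gels are representative of 3 experiments, and standard deviations come from 2-3 independent experiments.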

[2] = biological target: T1, human topoisomerase IIα; assay: Competition assay: block of etoposide-enhanced DNA cleavage; type: biochemical; conditions: 100 µM etoposide; 5-100 µM compound (compound 5 up to 10 µM)
[3] = biological target: T1, human topoisomerase IIα; assay: DNA relaxation catalyzed by 150 nM topoisomerase IIα; type: biochemical; conditions: 10 µM compound
How it was run: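 Negatively supercoiled DNA relaxed by 150 nM human topoisomerase IIα with test compound present. Gels show supercoiled DNA without enzyme and enzyme-treated DNA without compound as controls. Each gel is representative of 2-4 independent experiments.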

[4] = biological target: T1, human topoisomerase IIα; assay: DNA; type: biochemical; conditions: kDNA decatenation
[5] = biological target: T1, human topoisomerase IIα; assay: DNA relaxation assay; type: biochemical; conditions: 3 nM enzyme; for pIC50: IC50 for inhibition of DNA relaxation, negatively supercoiled DNA
[6] = Solubility limit noted in the assays; type: physicochemical; conditions: only used up to 10 µM
[7] = biological target: T1, human topoisomerase IIα; assay: ATP hydrolysis catalyzed by topoisomerase IIα; type: biochemical; conditions: up to 50 µM

SMILES: Cl.Cl.NCCCNCC(O)COc1cc(O)c2c(=O)c3ccccc3oc2c1 (stereo not drawn) [compound 2]
- inhibition of enzyme-mediated DNA cleavage [1]: do not inhibit the DNA cleavage step
- ability to block DNA cleavage enhancement by etoposide [2]: competed with etoposide
- inhibition of DNA relaxation by 150 nM enzyme [3]: complete (or near complete) inhibition
- order of potency in decatenation assay [4]: much more potent than compound 6

SMILES: Cl.Cl.Cl.Cl.NCCCNCCCCNCCCNCC(O)COc1cc(O)c2c(=O)c3ccccc3oc2c1 (stereo not drawn) [compound 5]
- inhibition of enzyme-mediated DNA cleavage [1]: do not inhibit the DNA cleavage step
- ability to block DNA cleavage enhancement by etoposide [2]: competed with etoposide
- inhibition of DNA relaxation by 150 nM enzyme [3]: complete (or near complete) inhibition
- pIC50 [5]: ~6.00 and > 5.30
- order of potency in decatenation assay [4]: much more potent than compound 6
- solubility in assay [6]: solubility issues

SMILES: NCCCCNCCCNCC(O)COc1cc(O)c2c(=O)c3ccccc3oc2c1.O=C(O)C(F)(F)F.O=C(O)C(F)(F)F.O=C(O)C(F)(F)F (stereo not drawn) [compound 4]
- inhibition of enzyme-mediated DNA cleavage [1]: do not inhibit the DNA cleavage step
- inhibition of ATP hydrolysis in the absence of DNA [7]: no inhibition was observed
- ability to block DNA cleavage enhancement by etoposide [2]: competed with etoposide
- inhibition of DNA relaxation by 150 nM enzyme [3]: complete (or near complete) inhibition
- pIC50 [5]: 5.30 to 5.60 and > 5.30
- order of potency in decatenation assay [4]: much more potent than compound 6

SMILES: O=c1c2ccccc2oc2cc(O)cc(O)c12 [compound 6, 1,3-dyhydroxy-9h-xanthen-9-one]
- inhibition of DNA relaxation by 150 nM enzyme [3]: no ability to inhibit DNA relaxation
- ability to inhibit DNA relaxation at 10 µM ([5]; 10 µM): no ability to inhibit DNA relaxation
